Source: ChEMBL document CHEMBL4177653, “Identification of nitroimidazole-oxime derivatives targeting the polo-box domain of polo-like kinase 1” (Bioorg Med Chem, 2017)
≈ marks a conversion by molar mass, not a printed value.

How the values were obtained:
[1] = Cytotoxicity against human 293T cells after 72 hrs by MTT assay; format: cell-based; conditions: HEK-293T cells
[2] = tested on: HepG2; assay: Antiproliferative activity against human HepG2 cells after 72 hrs by MTT assay; format: functional, cell-based; conditions: HepG2, 72 h
Summary of the method: (§1)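 Cells kept in high-glucose DMEM with L-glutamine, 10% FBS, penicillin/streptomycin, at 37 °C and 5% CO2. Seeded in 96-well plates and preincubated 48 h. Compounds added at preset concentrations (6 wells each; erlotinib as positive reference) for 72 h. MTT in PBS (2.5 mg/mL) added for 4 h, formazan dissolved in DMSO, A570 read. IC50 is the concentration leaving 50% of cells surviving. Mean ± SD of three independent experiments in triplicate.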

[3] = tested on: MCF7; assay: Antiproliferative activity against human MCF7 cells after 72 hrs by MTT assay; format: functional, cell-based; conditions: MCF7, 72 h; summary of the method: as §1
[4] = tested on: HeLa; assay: Antiproliferative activity against human HeLa cells after 72 hrs by MTT assay; format: functional, cell-based; summary of the method: as §1
[5] = tested on: MGC-803; assay: Antiproliferative activity against human MGC803 cells after 72 hrs by MTT assay; format: functional, cell-based; conditions: MGC-803, 72 h; summary of the method: as §1
[6] = tested on: MGC-803; assay: Induction of apoptosis in human MGC803 cells assessed as early apoptotic cells at 0.12 uM after 24 hrs by Annexin V-FITC/propidium iodide staining-based flow cytometry (reference value: 0.1%); format: functional
[7] = tested on: MGC-803; assay: Induction of apoptosis in human MGC803 cells after 24 hrs by Annexin V-FITC/propidium iodide staining-based flow cytometry; format: functional, cell-based
[8] = tested on: MGC-803; assay: Induction of apoptosis in human MGC803 cells assessed as necrotic cells at 0.06 uM after 24 hrs by Annexin V-FITC/propidium iodide staining-based flow cytometry (reference value: 0%); format: functional
[9] = tested on: MGC-803; assay: Induction of apoptosis in human MGC803 cells assessed as late apoptotic cells at 0.06 uM after 24 hrs by Annexin V-FITC/propidium iodide staining-based flow cytometry (reference value: 0%); format: functional
[10] = tested on: MGC-803; assay: Induction of apoptosis in human MGC803 cells assessed as necrotic cells at 0.01 uM after 24 hrs by Annexin V-FITC/propidium iodide staining-based flow cytometry (reference value: 0%); format: functional
[11] = tested on: MGC-803; assay: Induction of apoptosis in human MGC803 cells assessed as late apoptotic cells at 0.12 uM after 24 hrs by Annexin V-FITC/propidium iodide staining-based flow cytometry (reference value: 0%); format: functional
[12] = tested on: MGC-803; assay: Induction of apoptosis in human MGC803 cells assessed as viable cells at 0.06 uM after 24 hrs by Annexin V-FITC/propidium iodide staining-based flow cytometry (reference value: 99.9%); format: functional; conditions: MGC-803, 24 h, read-out: Activity
[13] = tested on: MGC-803; assay: Induction of apoptosis in human MGC803 cells assessed as early apoptotic cells at 0.06 uM after 24 hrs by Annexin V-FITC/propidium iodide staining-based flow cytometry (reference value: 0.1%); format: functional
[14] = tested on: MGC-803; assay: Induction of apoptosis in human MGC803 cells assessed as late apoptotic cells at 0.01 uM after 24 hrs by Annexin V-FITC/propidium iodide staining-based flow cytometry (reference value: 0%); format: functional
[15] = tested on: MGC-803; assay: Induction of apoptosis in human MGC803 cells assessed as viable cells at 0.01 uM after 24 hrs by Annexin V-FITC/propidium iodide staining-based flow cytometry (reference value: 99.9%); format: functional; conditions: MGC-803, 24 h, read-out: Activity
[16] = tested on: MGC-803; assay: Induction of apoptosis in human MGC803 cells assessed as viable cells at 0.12 uM after 24 hrs by Annexin V-FITC/propidium iodide staining-based flow cytometry (reference value: 99.9%); format: functional; conditions: MGC-803, 24 h, read-out: Activity
[17] = tested on: MGC-803; assay: Induction of apoptosis in human MGC803 cells assessed as early apoptotic cells at 0.01 uM after 24 hrs by Annexin V-FITC/propidium iodide staining-based flow cytometry (reference value: 0.1%); format: functional
[18] = tested on: MGC-803; assay: Induction of apoptosis in human MGC803 cells assessed as necrotic cells at 0.12 uM after 24 hrs by Annexin V-FITC/propidium iodide staining-based flow cytometry (reference value: 0%); format: functional

SMILES	IC50 [2]	IC50 [3]	IC50 [4]	IC50 [5]	CC50 at 72 h [1]	also measured
Cc1nc([N+](=O)[O-])cn1C/C(=N/OC(=O)c1ccccc1[N+](=O)[O-])c1ccc(Br)cc1	6.59 µg/mL (≈ 13.5 µM)	7.13 µg/mL (≈ 14.6 µM)	11.3 µg/mL (≈ 23.2 µM)	2.54 µg/mL (≈ 5.2 µM)	230 µg/mL (≈ 471 µM)	
Cc1nc([N+](=O)[O-])cn1C/C(=N/OC(=O)c1ccc(Cl)cc1)c1ccc(Br)cc1	1.34 µg/mL (≈ 2.81 µM)	2.79 µg/mL (≈ 5.84 µM)	8.79 µg/mL (≈ 18.4 µM)	0.45 µg/mL (≈ 0.942 µM)	230 µg/mL (≈ 481 µM)	
Cc1nc([N+](=O)[O-])cn1C/C(=N/OC(=O)c1ccncc1)c1ccc(Br)cc1	0.81 µg/mL (≈ 1.82 µM)	0.87 µg/mL (≈ 1.96 µM)	1.63 µg/mL (≈ 3.67 µM)	0.02 µg/mL (≈ 0.045 µM)	80 µg/mL (≈ 180 µM)	
Cc1ccc(C(=O)O/N=C(/Cn2cc([N+](=O)[O-])nc2C)c2ccc(Br)cc2)cn1	0.75 µg/mL (≈ 1.64 µM)	0.72 µg/mL (≈ 1.57 µM)	0.86 µg/mL (≈ 1.88 µM)	0.005 µg/mL (≈ 0.0109 µM)	8300 µg/mL (≈ 18100 µM)	Activity [6]: 16.9%; Activity [7]: Dose-dependent effect; Activity [8]: 0.2%; Activity [9]: 43.2%; Activity [10]: 1.2%; Activity [11]: 64.6%; viability at 0.06 µM [12]: 41.2%; Activity [13]: 15.4%; Activity [14]: 28.1%; viability at 0.01 µM [15]: 61%; viability at 0.12 µM [16]: 18.4%; Activity [17]: 9.7%; Activity [18]: 0.1%
Cc1nc([N+](=O)[O-])cn1C/C(=N/OC(=O)c1ccccc1Br)c1ccc(Br)cc1	4.38 µg/mL (≈ 8.39 µM)	3.79 µg/mL (≈ 7.26 µM)	> 20 µg/mL	2.63 µg/mL (≈ 5.04 µM)	150 µg/mL (≈ 287 µM)	
COc1ccc(C(=O)O/N=C(/Cn2cc([N+](=O)[O-])nc2C)c2ccc(Br)cc2)cc1	1.25 µg/mL (≈ 2.64 µM)	3.15 µg/mL (≈ 6.66 µM)	6.54 µg/mL (≈ 13.8 µM)	0.34 µg/mL (≈ 0.718 µM)	1600 µg/mL (≈ 3380 µM)	
CC1=CC(=O)C(C(C)C)=CC1=O [THYMOQUINONE]					140 µg/mL (≈ 853 µM)	
Cc1nc([N+](=O)[O-])cn1C/C(=N/OC(=O)c1cccc(Br)c1)c1ccc(Br)cc1	0.86 µg/mL (≈ 1.65 µM)	1.37 µg/mL (≈ 2.62 µM)	2.57 µg/mL (≈ 4.92 µM)	0.04 µg/mL (≈ 0.0766 µM)	180 µg/mL (≈ 345 µM)	

More lines, main results first:

IC50 [2]	IC50 [3]	IC50 [4]	IC50 [5]	SMILES	CC50 at 72 h [1]	also measured
0.73 µg/mL (≈ 1.64 µM)	0.78 µg/mL (≈ 1.76 µM)	1.51 µg/mL (≈ 3.4 µM)	0.01 µg/mL (≈ 0.0225 µM)	Cc1nc([N+](=O)[O-])cn1C/C(=N/OC(=O)c1cccnc1)c1ccc(Br)cc1	50 µg/mL (≈ 113 µM)	
0.92 µg/mL (≈ 1.94 µM)	0.89 µg/mL (≈ 1.88 µM)	2.35 µg/mL (≈ 4.95 µM)	0.03 µg/mL (≈ 0.0633 µM)	COc1ccc(C(=O)O/N=C(/Cn2cc([N+](=O)[O-])nc2C)c2ccc(Br)cc2)cn1	980 µg/mL (≈ 2070 µM)	
1.22 µg/mL (≈ 2.65 µM)	2.12 µg/mL (≈ 4.6 µM)	7.24 µg/mL (≈ 15.7 µM)	1.24 µg/mL (≈ 2.69 µM)	Cc1nc([N+](=O)[O-])cn1C/C(=N/OC(=O)c1ccc(F)cc1)c1ccc(Br)cc1	23000 µg/mL (≈ 49900 µM)	
0.96 µg/mL (≈ 2.1 µM)	1.54 µg/mL (≈ 3.37 µM)	0.96 µg/mL (≈ 2.1 µM)	0.81 µg/mL (≈ 1.77 µM)	Cc1ccc(C(=O)O/N=C(/Cn2cc([N+](=O)[O-])nc2C)c2ccc(Br)cc2)cc1	270 µg/mL (≈ 590 µM)	
14 µg/mL (≈ 31.5 µM)	> 20 µg/mL	> 20 µg/mL	3.66 µg/mL (≈ 8.26 µM)	Cc1nc([N+](=O)[O-])cn1C/C(=N/OC(=O)c1ccccc1)c1ccc(Br)cc1	32000 µg/mL (≈ 72200 µM)	
